Reference: the M2OR odorant receptor database

How the values were obtained:
Settings in all cases: stereoisomer not certain
[1] = target: T1, OR51E1 (Homo sapiens) (UniProt Q8TCB6)
T1 sequence (whole entry): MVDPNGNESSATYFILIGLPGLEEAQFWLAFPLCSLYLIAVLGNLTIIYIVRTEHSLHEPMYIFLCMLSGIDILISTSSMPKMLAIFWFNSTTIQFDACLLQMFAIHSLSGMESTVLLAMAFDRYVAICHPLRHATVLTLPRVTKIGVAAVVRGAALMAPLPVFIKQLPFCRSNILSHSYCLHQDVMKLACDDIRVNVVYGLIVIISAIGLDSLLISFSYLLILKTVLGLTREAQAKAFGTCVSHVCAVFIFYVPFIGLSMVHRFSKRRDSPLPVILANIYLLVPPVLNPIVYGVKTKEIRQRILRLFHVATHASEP
Summary of the method: (§1)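 Each receptor–molecule pair is labelled responsive or non-responsive (inactive) according to whether the original authors judged the measured signal statistically different from baseline. The data were taken from the main text and supplementary material of published papers and checked for typos and inconsistencies. Assay methods differed by source, with transient luciferase assays in mammalian cell lines being common.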

[2] = target: T2, OR51E2 (Homo sapiens) (UniProt Q9H255)
T2 sequence (whole entry): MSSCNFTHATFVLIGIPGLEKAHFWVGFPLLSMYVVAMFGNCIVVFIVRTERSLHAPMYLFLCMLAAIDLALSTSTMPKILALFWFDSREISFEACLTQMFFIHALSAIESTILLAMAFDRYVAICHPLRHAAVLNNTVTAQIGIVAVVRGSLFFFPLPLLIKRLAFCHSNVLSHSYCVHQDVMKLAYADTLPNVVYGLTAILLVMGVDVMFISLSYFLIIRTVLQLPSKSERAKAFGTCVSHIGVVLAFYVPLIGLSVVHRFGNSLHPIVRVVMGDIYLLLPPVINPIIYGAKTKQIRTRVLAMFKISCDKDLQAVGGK
Summary of the method: as §1

[3] = target: T3, OR51D1 (Homo sapiens) (UniProt Q8NGF3)
T3 sequence (whole entry): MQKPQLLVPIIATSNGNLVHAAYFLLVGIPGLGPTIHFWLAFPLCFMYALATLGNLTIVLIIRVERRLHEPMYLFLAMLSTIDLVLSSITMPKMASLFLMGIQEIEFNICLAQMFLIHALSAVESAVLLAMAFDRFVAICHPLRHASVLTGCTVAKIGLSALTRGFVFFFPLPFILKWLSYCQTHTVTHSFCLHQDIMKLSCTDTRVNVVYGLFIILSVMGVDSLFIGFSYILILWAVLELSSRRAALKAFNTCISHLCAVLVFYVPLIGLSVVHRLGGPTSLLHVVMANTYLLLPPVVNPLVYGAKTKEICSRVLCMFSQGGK
Summary of the method: as §1

[4] = target: T4, OR51F1 (Homo sapiens) (UniProt A6NGY5)
T4 sequence (whole entry): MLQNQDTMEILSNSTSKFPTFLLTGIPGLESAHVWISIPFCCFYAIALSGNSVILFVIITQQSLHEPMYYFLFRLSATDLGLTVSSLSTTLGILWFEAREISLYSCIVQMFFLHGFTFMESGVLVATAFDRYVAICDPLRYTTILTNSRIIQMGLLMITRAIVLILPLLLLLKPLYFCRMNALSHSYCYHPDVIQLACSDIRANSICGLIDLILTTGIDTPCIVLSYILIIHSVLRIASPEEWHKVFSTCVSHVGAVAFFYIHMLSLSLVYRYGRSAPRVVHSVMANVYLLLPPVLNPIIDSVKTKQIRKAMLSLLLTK
Summary of the method: as §1

[5] = target: T5, OR51F2 (Homo sapiens) (UniProt Q8NH61)
T5 sequence (whole entry): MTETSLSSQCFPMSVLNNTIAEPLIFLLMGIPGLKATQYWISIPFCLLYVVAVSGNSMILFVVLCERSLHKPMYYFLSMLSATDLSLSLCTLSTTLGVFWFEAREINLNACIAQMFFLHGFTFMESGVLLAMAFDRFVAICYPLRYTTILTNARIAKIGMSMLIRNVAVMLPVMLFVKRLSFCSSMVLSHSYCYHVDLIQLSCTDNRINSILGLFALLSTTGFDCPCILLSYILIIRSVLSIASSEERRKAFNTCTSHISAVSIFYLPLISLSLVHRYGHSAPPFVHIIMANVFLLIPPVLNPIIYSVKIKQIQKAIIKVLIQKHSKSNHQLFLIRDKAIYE
Summary of the method: as §1

[6] = target: T6, OR51G1 (Homo sapiens) (UniProt Q8NGK1)
T6 sequence (whole entry): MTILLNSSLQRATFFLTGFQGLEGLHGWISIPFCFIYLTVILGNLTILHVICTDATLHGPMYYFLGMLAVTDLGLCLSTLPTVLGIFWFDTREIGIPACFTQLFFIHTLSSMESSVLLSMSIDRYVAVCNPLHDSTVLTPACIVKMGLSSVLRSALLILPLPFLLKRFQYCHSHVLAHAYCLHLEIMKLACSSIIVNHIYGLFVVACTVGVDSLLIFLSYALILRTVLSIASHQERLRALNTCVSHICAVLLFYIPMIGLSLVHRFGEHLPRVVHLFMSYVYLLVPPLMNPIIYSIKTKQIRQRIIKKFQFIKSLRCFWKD
Summary of the method: as §1

[7] = target: T7, OR51G2 (Homo sapiens) (UniProt Q8NGK0)
T7 sequence (whole entry): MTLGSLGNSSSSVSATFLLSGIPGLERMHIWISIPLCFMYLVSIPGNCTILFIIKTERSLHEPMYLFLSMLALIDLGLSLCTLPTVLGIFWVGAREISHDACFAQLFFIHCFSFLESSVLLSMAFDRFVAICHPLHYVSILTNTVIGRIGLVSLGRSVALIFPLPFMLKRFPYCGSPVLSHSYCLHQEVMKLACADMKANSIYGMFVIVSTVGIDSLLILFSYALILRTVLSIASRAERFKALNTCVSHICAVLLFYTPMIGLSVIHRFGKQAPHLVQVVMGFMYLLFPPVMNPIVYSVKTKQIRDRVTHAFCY
Summary of the method: as §1

[8] = target: T8, OR51I1 (Homo sapiens) (UniProt Q9H343)
T8 sequence (whole entry): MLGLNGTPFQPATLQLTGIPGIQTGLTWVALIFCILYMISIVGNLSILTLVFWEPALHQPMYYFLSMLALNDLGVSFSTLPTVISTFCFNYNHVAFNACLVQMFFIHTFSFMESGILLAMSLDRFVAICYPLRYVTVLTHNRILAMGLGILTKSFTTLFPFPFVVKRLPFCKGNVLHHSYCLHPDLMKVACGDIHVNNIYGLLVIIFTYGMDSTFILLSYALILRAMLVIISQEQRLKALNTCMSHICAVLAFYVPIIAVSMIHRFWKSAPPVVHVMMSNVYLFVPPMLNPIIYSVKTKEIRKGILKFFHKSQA
Summary of the method: as §1

[9] = target: T9, OR51E1 (Homo sapiens) (UniProt Q8TCB6); remark: listed apart in the source
T9 sequence (whole entry): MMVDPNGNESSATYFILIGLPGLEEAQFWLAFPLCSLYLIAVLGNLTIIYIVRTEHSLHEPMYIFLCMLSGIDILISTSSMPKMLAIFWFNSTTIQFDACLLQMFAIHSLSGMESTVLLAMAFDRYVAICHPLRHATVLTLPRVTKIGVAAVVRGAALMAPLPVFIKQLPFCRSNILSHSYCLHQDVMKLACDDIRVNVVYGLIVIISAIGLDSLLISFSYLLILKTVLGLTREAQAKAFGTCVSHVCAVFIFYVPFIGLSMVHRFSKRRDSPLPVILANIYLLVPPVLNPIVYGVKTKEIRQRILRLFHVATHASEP
Summary of the method: as §1

[10] = target: OR51H1 (Homo sapiens) (UniProt Q8NH63)
Sequence of OR51H1 (Homo sapiens) (Q8NH63 whole entry): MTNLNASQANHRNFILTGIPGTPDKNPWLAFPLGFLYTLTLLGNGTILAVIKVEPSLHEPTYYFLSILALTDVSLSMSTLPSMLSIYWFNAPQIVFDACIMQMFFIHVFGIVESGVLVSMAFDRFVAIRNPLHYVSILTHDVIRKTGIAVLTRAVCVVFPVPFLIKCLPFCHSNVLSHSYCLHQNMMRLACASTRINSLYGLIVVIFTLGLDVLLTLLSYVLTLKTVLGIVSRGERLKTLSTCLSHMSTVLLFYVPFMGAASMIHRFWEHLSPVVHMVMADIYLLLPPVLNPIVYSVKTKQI
Summary of the method: as §1

Measured: odorant receptor agonist call

CCCCCC1=C(C)CCC1=O
inactive: [1] | [2]

CCC(S)C(C)CO (centres undefined)
inactive: [3] | [1] | [2] | [4] | [5] | [6] | [7] | [8]

C=CCOC(=O)CCCCCC
inactive: [1] | [2]

CCCC(C)C(=O)O (centres undefined)
active: [1]

CC(C)=CCCC(C)=CCO
inactive: [1] | [2]

CC1=C(O)C(=O)C(C)O1 (centres undefined)
inactive: [3] | [9] | [2] | [5] | [6] | [7] | [8]

CCCCCCC(C)=O
inactive: [1] | [2]

O=C1CCOc2ccccc21
inactive: [1] | [2]

CCCCCCCC(C)=O
inactive: [1] | [2]

CCCCCC(S)C(C)CO (centres undefined)
inactive: [3] | [1] | [2] | [4] | [5] | [6] | [7] | [8]

CC(=O)c1c(C)c([N+](=O)[O-])c(C(C)(C)C)c([N+](=O)[O-])c1C
inactive: [3] | [2] | [4] | [5] | [6] | [7] | [10] | [8]

CCCCCCCO
inactive: [1] | [2]

CCCCCCCCCCCCCCCC(=O)[O-].[H+]
inactive: [1]

CC1=NC(C)C(C)S1 (centres undefined)
inactive: [3] | [9] | [2] | [5] | [6] | [7] | [8]

CC1=C(O)C(=O)OC1C (centres undefined)
inactive: [3] | [9] | [2] | [5] | [6] | [7] | [8]

CCCCCC1CCCC(=O)O1 (centres undefined)
inactive: [3] | [1] | [2] | [4] | [5] | [6] | [7] | [8]

O=C([O-])c1ccccc1.[H+]
inactive: [1]

CCC1OC(=O)C(O)=C1C (centres undefined)
inactive: [3] | [9] | [2] | [5] | [6] | [7] | [8]

CCC1OC(C)=C(O)C1=O (centres undefined)
inactive: [3] | [9] | [2] | [5] | [6] | [7] | [8]

CCC(C)CC(=O)O (centres undefined)
active: [1]

CCCCCCCCO
inactive: [1] | [2]

CCCCCOC(=O)CCCCC
inactive: [1] | [2]

O=C([O-])CC(O)(CC(=O)O)C(=O)[O-].[H+].[H+]
inactive: [1]

CCCCCCCCCCCCCC(=O)O
inactive: [1]

CCCCCCCCCO
inactive: [1] | [2]

CCCCCCC(=O)[O-].[H+]
inactive: [1] | [2]

Cc1cnc(C)c(C)n1
inactive: [3] | [9] | [2] | [5] | [6] | [7] | [8]

CCCC(S)CCOC(C)=O (centres undefined)
inactive: [3] | [9] | [2] | [5] | [6] | [7] | [8]
